The text below walks through data of ChEMBL document CHEMBL4765256, “Structural features and functional activities of benzimidazoles as NOD2 antagonists” (Eur J Med Chem, 2020).

In data set [1] the test system is THP-1. The data set is described as follows: Antagonist activity at NOD in human THP-1 cells assessed as increase in TNF-alpha secretion at 20 uM. Type of data set: cell-based. A digest of the protocol: (§1)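 THP-1 cells at 10^6 cells/mL in RPMI 1640 with 10% heat-inactivated FCS, passages 3–12, exposed to 20 µM compound alone (no NOD agonist). IL-8 and TNF-α in cell-free supernatants measured by sandwich ELISA, reported in pg/mL. Detection limits were 15.6 pg/mL for IL-8 and 4 pg/mL for TNF-α. DMSO vehicle control, not above 0.2% final.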

Data set [2] concerns THP-1. The data set is described as follows: Antagonist activity at NOD in human THP-1 cells assessed as increase in IL-8 secretion at 20 uM. It is filed as cell-based. A digest of the protocol:
as §1

The target in data set [3] is T1, Nucleotide-binding oligomerization domain-containing protein 2 (Homo sapiens, UniProt Q9HC29). The data set is described as follows: Antagonist activity at NOD2 in human THP-1 cells assessed as reduction in MDP-induced IL-8 secretion at 20 uM preincubated for 1 hr followed by MDP stimulation and measured after 20 hrs by ELISA. Conditions: filed as antagonist, time 21.0 hrs. Type of data set: cell-based. A digest of the protocol: (§2)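 THP-1 cells at 10^6 cells/mL in 24-well cultures, passages 3–12. Pre-treated 1 h with 20 µM compound, then 10 µM MDP (NOD2) or 10 µM C12-iE-DAP (NOD1) added, 20 h at 37 °C, 5% CO2. Triplicate wells, DMSO ≤0.2% as vehicle control. Supernatant IL-8 by sandwich ELISA, detection limit 15.6 pg/mL. Mean ± SD of duplicates from three independent experiments, Dunnett test.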

The target in data set [4] is T2, Nucleotide-binding oligomerization domain-containing protein 1 (Homo sapiens) (UniProt Q9Y239).
T2 sequence (whole entry): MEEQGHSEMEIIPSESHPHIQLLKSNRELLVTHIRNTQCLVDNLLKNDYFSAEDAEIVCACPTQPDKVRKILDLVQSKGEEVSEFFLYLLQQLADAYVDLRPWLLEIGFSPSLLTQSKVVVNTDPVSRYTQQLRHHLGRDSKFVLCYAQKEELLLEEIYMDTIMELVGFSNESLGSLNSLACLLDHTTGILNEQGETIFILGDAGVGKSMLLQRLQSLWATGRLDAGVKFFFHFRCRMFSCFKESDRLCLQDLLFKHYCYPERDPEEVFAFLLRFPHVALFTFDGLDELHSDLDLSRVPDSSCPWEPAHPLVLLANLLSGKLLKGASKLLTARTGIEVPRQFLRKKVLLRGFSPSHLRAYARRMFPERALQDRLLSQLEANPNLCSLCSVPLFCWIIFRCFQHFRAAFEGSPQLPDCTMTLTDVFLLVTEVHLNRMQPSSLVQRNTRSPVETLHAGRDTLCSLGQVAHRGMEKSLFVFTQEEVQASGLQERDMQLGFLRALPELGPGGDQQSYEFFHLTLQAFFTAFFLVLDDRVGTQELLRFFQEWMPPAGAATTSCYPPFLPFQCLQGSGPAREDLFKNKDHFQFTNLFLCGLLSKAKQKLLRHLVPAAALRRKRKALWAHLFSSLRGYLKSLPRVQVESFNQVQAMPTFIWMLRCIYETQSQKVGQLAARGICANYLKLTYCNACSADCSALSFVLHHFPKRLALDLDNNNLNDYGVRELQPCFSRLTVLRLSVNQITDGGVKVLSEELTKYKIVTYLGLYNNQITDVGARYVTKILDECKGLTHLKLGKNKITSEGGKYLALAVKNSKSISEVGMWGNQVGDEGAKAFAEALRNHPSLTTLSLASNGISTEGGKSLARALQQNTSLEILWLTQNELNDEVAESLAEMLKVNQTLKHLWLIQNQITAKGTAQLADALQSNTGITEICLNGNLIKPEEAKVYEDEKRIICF
The experiment in a line: Antagonist activity at human NOD1 expressed in HEK293 cells assessed as reduction in C12-iE-DAP-induced NF-kappaB activation at 10 uM preincubated for 1 hr followed by C12-iE-DAP stimulation and measured after 18 hrs by SEAP reporter gene based spectrophotometric analysis. Type of data set: cell-based. Conditions: filed as antagonist, time 19.0 hrs. A digest of the protocol:
(§3)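 HEK-Blue NOD1 or NOD2 reporter cells (5 × 10^5 cells/mL, passages 7–12) pre-treated 1 h with 10 µM compound. Then 100 nM C12-iE-DAP (NOD1) or 2 µM MDP (NOD2) for 18 h at 37 °C, 5% CO2. Secreted SEAP read at 620 nm. DMSO ≤0.1% vehicle control. Duplicates, three biological replicates.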
(In general: Reporter assays use an easily measured gene product as a stand-in for the process of interest.)

Data set [5] relates to HEK293. The data set is described as follows: Cytotoxicity against human HEK293 cells expressing human NOD1 assessed as reduction in metabolic activity at 20 uM incubated for 18 hrs by MTS assay. It is filed as ADME, cell-based. Conditions: hek293, 18 h. A digest of the protocol:
(§4)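 HEK-Blue NOD1 or NOD2 cells seeded at 1 × 10^4 cells/well in triplicate. Treated 18 h with 20 µM compound or 0.1% DMSO vehicle. Metabolic activity read by MTS (CellTiter 96 AQueous One) and expressed relative to vehicle control. Mean ± SD of three biological replicates.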
(Tetrazolium assays rely on reduction of a dye to a coloured formazan, in cell work by metabolically active cells.)

In data set [6] the target is T1, Nucleotide-binding oligomerization domain-containing protein 2. The experiment in a line: Antagonist activity at human NOD2 expressed in HEK293 cells assessed as reduction in MDP-induced NF-kappaB activation at 10 uM preincubated for 1 hr followed by MDP stimulation and measured after 18 hrs by SEAP reporter gene based spectrophotometric analysis. It is filed as cell-based. Conditions: filed as antagonist, time 19.0 hrs. A digest of the protocol: as §3

Data set [7] has the same target. The data set is described as follows: Antagonist activity at NOD2 in human PBMC assessed as reduction in MDP-induced IL-10 secretion at 20 uM preincubated for 1 hr followed by MDP stimulation and measured after 18 hrs by flow cytometric analysis. Type of data set: tissue-based. Conditions: filed as antagonist, time 19.0 hrs. Put shortly: (§5)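 Human PBMCs from healthy donors, Ficoll density-gradient isolated, 1 × 10^6 cells in RPMI 1640 with 10% heat-inactivated FBS. Pre-treated 1 h with 20 µM compound, then 2 µM MDP. Supernatants taken at 18 h and stored at −80 °C. Cytokines quantified by flow cytometric bead array (Th1/Th2 panel) against recombinant standards, in pg/mL. Mean ± SD from two representative experiments.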
A general note: Flow cytometry measures light scatter and fluorescence of single cells or particles in a stream.

Data set [8] addresses T3, Nucleotide-binding oligomerization domain-containing protein 1 (Homo sapiens, UniProt Q9Y239).
T3 sequence (Q9Y239 whole entry): T2 sequence (whole entry)
The experiment in a line: Antagonist activity at human NOD1 expressed in HEK293 cells assessed as reduction in C12-iE-DAP-induced NF-kappaB activation preincubated for 1 hr followed by C12-iE-DAP stimulation and measured after 18 hrs by SEAP reporter gene based spectrophotometric analysis. It is filed as cell-based.

For data set [9], the target named is T1, Nucleotide-binding oligomerization domain-containing protein 2. The experiment in a line: Antagonist activity at NOD2 in human PBMC assessed as reduction in MDP-induced IL-6 secretion at 20 uM preincubated for 1 hr followed by MDP stimulation and measured after 18 hrs by flow cytometric analysis. Conditions: filed as antagonist, time 19.0 hrs. It is filed as tissue-based. A digest of the protocol: as §5

Data set [10] has as its system THP-1. The data set is described as follows: Cytotoxicity against human THP-1 cells assessed as […] dehydrogenase leakage at 20 uM incubated for 18 hrs. Type of data set: cell-based. Conditions: thp-1, 18 h. Put shortly:
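THP-1 cells treated 18 h with compound at up to 20 µM. Lactate dehydrogenase released into cell-free supernatant measured with a colorimetric kit, results given as OD.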

Data set [11] deals with HEK293. The data set is described as follows: Cytotoxicity against human HEK293 cells expressing human NOD2 assessed as reduction in metabolic activity at 20 uM incubated for 18 hrs by MTS assay. It is filed as ADME, cell-based. Conditions: hek293, 18 h. Put shortly: as §4
The target of data set [12] is T2, Nucleotide-binding oligomerization domain-containing protein 1 (Homo sapiens). The data set is described as follows: Antagonist activity at NOD1 in human THP-1 cells assessed as reduction in C12-iE-DAP-induced IL-8 secretion at 20 uM preincubated for 1 hr followed by C12-iE-DAP stimulation and measured after 20 hrs by ELISA. It is filed as cell-based. Conditions: filed as antagonist, time 21.0 hrs. A digest of the protocol: as §2

Data set [13] has as its system THP-1. The data set is described as follows: Antagonist activity at NOD1/TLR4 in human THP-1 cells assessed as reduction in C12-iE-DAP/LPS-induced TNF-alpha secretion at 20 uM preincubated for 1 hr followed by C12-iE-DAP/LPS stimulation and measured after 20 hrs by ELISA. It is filed as cell-based. Conditions: time 21.0 hrs. Put shortly:
(§6)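 Synergy setting in THP-1 cells: 1 h pre-treatment with 20 µM compound, then 10 µM MDP or C12-iE-DAP plus 1 ng/mL E. coli O127:B8 LPS for 20 h. Supernatant TNF-α by sandwich ELISA, detection limit 4 pg/mL. DMSO vehicle ≤0.2%. Duplicates from three independent experiments, mean ± SD, Dunnett test against agonist+LPS-treated cells.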

Data set [14] concerns the target T1, Nucleotide-binding oligomerization domain-containing protein 2. The experiment in a line: Antagonist activity at human NOD2 expressed in HEK293 cells assessed as reduction in MDP-induced NF-kappaB activation preincubated for 1 hr followed by MDP stimulation and measured after 18 hrs by SEAP reporter gene based spectrophotometric analysis. It is filed as cell-based. Conditions: read-out: IC50. Put shortly:
(§7)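 Dose–response in HEK-Blue NOD2 and NOD1 cells (5 × 10^5 cells/mL): 1 h pre-treatment with 0.3125–20 µM antagonist, then 2 µM MDP or 100 nM C12-iE-DAP respectively, 18 h incubation. SEAP absorbance read at 620 nm. IC50 fitted by non-linear regression. Duplicates, three biological replicates, DMSO ≤0.1%.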

The test system of data set [15] is THP-1. The data set is described as follows: Antagonist activity at NOD2/TLR4 in human THP-1 cells assessed as reduction in MDP/LPS-induced TNF-alpha secretion at 20 uM preincubated for 1 hr followed by MDP/LPS stimulation and measured after 20 hrs by ELISA. It is filed as cell-based. Conditions: filed as antagonist, time 21.0 hrs. A digest of the protocol:
as §6

For data set [16], the target named is T1, Nucleotide-binding oligomerization domain-containing protein 2. The experiment in a line: Antagonist activity at NOD2 in human PBMC assessed as reduction in MDP-induced TNF-alpha secretion at 20 uM preincubated for 1 hr followed by MDP stimulation and measured after 18 hrs by flow cytometric analysis. Conditions: filed as antagonist, time 19.0 hrs. It is filed as tissue-based. Put shortly:
as §5

For the next data set, the species on record is Homo sapiens. The experiment in a line: Selectivity index, ratio of IC50 for antagonist activity at human NOD1 expressed in HEK293 cells assessed as reduction in […] induced NF-kappaB activation preincubated for 1 hr followed by C12-iE-DAP stimulation and measured after 18 hrs by SEAP reporter gene based spectrophotometric analysis to IC50 for antagonist activity at human NOD2 cells expressed in HEK293 cells assessed as reduction in MDP induced NF-kappaB activation preincubated for 1 hr followed by […] stimulation and measured after 18 hrs by SEAP reporter gene based spectrophotometric analysis. It is filed as cell-based. A digest of the protocol:
as §7

The source made the active and inactive calls. The rule behind the calls is not given here.

As a reminder, the IC50 is the concentration that gives 50% inhibition.

T1 sequence (Q9HC29 whole entry, the tested form may be a part): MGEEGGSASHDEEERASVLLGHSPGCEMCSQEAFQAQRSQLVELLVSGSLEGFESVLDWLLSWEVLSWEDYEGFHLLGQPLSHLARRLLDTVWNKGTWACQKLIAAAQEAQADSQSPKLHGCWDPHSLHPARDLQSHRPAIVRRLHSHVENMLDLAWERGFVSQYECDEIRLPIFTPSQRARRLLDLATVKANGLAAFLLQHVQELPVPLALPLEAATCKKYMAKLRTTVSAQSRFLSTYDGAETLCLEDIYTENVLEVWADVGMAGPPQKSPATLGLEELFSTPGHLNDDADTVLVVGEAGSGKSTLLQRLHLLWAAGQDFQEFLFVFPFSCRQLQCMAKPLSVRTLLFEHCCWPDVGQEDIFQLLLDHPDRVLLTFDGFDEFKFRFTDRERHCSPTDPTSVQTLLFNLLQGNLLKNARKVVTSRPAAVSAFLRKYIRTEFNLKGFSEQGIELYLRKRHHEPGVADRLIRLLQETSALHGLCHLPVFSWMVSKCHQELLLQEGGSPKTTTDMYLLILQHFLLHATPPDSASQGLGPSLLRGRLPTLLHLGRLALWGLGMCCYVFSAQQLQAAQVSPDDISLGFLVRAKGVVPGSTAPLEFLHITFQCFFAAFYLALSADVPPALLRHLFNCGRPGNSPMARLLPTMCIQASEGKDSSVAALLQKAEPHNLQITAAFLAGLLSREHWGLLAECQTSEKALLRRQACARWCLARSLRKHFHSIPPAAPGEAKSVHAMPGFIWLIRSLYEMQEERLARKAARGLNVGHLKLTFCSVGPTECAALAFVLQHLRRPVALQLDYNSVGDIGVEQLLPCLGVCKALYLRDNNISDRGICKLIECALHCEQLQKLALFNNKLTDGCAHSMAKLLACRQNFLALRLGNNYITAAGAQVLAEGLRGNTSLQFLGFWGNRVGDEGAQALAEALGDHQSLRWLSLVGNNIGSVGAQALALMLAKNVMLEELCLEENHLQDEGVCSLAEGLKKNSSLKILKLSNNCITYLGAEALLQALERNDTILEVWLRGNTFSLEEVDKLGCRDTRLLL

As to `O=C(Cn1c(CCNS(=O)(=O)c2ccccc2)nc2ccccc21)Nc1ccc2c(c1)CCC2`, the result in the data set on THP-1 [1], in the data set on THP-1 [2] and with THP-1 [13] was inactive. Besides, the result in data set [3], in data set [4], in data set [6], in [7], in data set [9] and in [12] was Active. In addition, the result (with THP-1 [15]; in [16]) was Active. For the same compound, the Activity entry with HEK293 [5], in the data set on THP-1 [10] and in the data set with HEK293 [11] was “Non-Toxic” each time. In addition, the IC50 stood at 28.2 µM in data set [8] and 5.23 µM in data set [14].

As for `CN(C)c1cccc2c(S(=O)(=O)NCCc3nc4ccccc4n3CC(=O)Nc3ccc4c(c3)CCC4)cccc12`, the result in the data set on THP-1 [1], in the data set on THP-1 [2] and with THP-1 [13] was inactive. In addition, the result (in data set [3]; in [4]; in data set [6]; in [12]; in the data set on THP-1 [15]) was Active. In addition, the Activity entry in the data set with HEK293 [5], in the data set with THP-1 [10] and in the data set with HEK293 [11] was “Non-Toxic” in each case. Besides, the results for the IC50 in data set [8] and in data set [14] were 2.68 µM and 6.2 µM, respectively.

Regarding `O=C(Cn1c(CCNC(=O)c2ccccc2)nc2ccccc21)Nc1ccc2c(c1)CCC2`, the outcome in [3], in [4] and in [6] was Active. Further, the Activity result with HEK293 [5] and in the data set with HEK293 [11] was “Non-Toxic” each time. In addition, the results for the concentration for half-maximal inhibition (IC50) in data set [8] and in data set [14] were 27.6 µM and 6.2 µM, respectively. Further, in the data set filed under Homo sapiens, the Ratio IC50 was 4.5.
